Reference: ChEMBL document CHEMBL1147132, “Structure-activity relationship studies of gonadotropin-releasing hormone antagonists containing S-aryl/alkyl norcysteines and their oxidized derivatives” (J Med Chem, 2007)
Converted amounts (≈) assume the structure as drawn. Starred links: 1 amine or outer side, 2 acyl side, 3 side chain; linkers in the order of their positions; H or OH if unused. Non-standard residues stand in square brackets, D forms with d. Residues, ends and D or L forms follow the SMILES beside them. Phe(4-NH(5-NH2triazol-3-yl)) = Nc1nc(Nc2ccc(C[C@H](N)C(=O)O)cc2)n[nH]1; X1 = Nc1nc(Nc2ccc(C[C@@H](N[*:1])C(=O)[*:2])cc2)n[nH]1; dPhe(4-Cl) = N[C@H](Cc1ccc(Cl)cc1)C(=O)O; d2Nal = N[C@H](Cc1ccc2ccccc2c1)C(=O)O; Lys(iPr) = CC(C)NCCCC[C@H](N)C(=O)O; d3Pal = N[C@H](Cc1cccnc1)C(=O)O

How the values were obtained:
Rattus norvegicus [1] = experiment: Inhibition of plasma testosterone levels in Sprague-Dawley rat at 9.8 uM, sc by enzyme-linked immunosorbent assay; assay type: functional
Outline: (§1)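 Intact adult male Sprague-Dawley rats (275–310 g, 3 per group) received subcutaneous mini-pumps for seven days. Solutions were in 1:3 DMSO/water: 19.6 μM (~0.66 nM/day/kg), or 9.8 μM (~0.33 nM/day/kg). Sham-operated controls. Plasma was sampled on days 3–7 and testosterone measured by ELISA. Values are means of days 4–7.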

[2] = Solubility in 5% mannitol; assay type: physicochemical
[3] = molecular target: T1, Gonadotropin-releasing hormone receptor (Homo sapiens, UniProt P30968); experiment: Antagonist activity at human GnRHR expressed in HEK293 cells assessed as inhibition of GnRH-induced luciferase response by reporter gene assay; assay type: functional, cell-based
T1 sequence (P30968 whole entry): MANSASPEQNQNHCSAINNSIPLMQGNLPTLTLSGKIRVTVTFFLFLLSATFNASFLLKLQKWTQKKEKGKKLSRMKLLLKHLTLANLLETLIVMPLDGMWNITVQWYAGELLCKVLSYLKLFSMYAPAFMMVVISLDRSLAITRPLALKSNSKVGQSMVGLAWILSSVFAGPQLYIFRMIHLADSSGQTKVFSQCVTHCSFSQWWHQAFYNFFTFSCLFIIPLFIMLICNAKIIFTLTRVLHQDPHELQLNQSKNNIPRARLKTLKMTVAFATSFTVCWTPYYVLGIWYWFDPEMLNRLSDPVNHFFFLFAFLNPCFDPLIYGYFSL
Outline: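 HEK293 cells stably expressing cloned human GnRHR and an LH alpha-subunit-promoter luciferase reporter, plated overnight. Compound in 1% DMSO was added 10 min before GnRH (1 nM final), then ≥5 h at 37 °C, 5% CO2, then luminescence. 11 half-log concentrations in duplicate. IC50 from four-parameter logistic fit, reported as geometric mean of ≥2 experiments.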

[4] = molecular target: T2, Gonadotropin-releasing hormone receptor (Rattus norvegicus, UniProt P30969); experiment: Antagonist activity at rat GnRHR expressed in HEK293 cells assessed as inhibition of GnRH-induced luciferase response by reporter gene assay; assay type: functional, cell-based
T2 sequence (P30969 whole entry): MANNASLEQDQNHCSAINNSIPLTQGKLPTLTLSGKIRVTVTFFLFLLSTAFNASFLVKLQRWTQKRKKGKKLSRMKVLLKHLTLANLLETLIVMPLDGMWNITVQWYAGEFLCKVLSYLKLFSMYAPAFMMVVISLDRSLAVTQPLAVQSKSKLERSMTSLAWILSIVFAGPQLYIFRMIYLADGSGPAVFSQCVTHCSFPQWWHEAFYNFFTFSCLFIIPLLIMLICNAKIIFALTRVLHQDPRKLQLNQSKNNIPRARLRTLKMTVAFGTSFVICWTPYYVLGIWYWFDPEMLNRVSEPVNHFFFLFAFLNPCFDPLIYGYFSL
Outline: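 Rat GnRHR stably expressed in HEK293 cells, transiently transfected with an NFAT-responsive luciferase reporter, plated after 16 h and assayed next day. Compound in 1% DMSO was given 10 min before 1 nM GnRH (final), ≥5 h at 37 °C, then luminescence. Duplicates at 11 half-log concentrations. IC50 by four-parameter logistic fit, geometric mean of ≥2 experiments.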

Rattus norvegicus [5] = experiment: Inhibition of plasma testosterone levels in Sprague-Dawley rat at 19.6 uM, sc by enzyme-linked immunosorbent assay; assay type: functional; outline: as §1
[6] = Ratio of IC50 for rat GnRHR to IC50 for human GnRHR in HEK293 cells; assay type: functional
[7] = molecular target: T3, Gonadotropin-releasing hormone receptor (Homo sapiens) (UniProt P30968); experiment: Antagonist activity at human GnRHR expressed in COS7 cells assessed as inhibition of GnRH-stimulated inositol phosphate production after 2 hrs; assay type: functional, cell-based; conditions: COS-7, filed as antagonist
T3 sequence (whole entry): T1 sequence (P30968 whole entry)
Outline: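 COS-7 cells transiently transfected with WT hGnRH-R cDNA, labelled 18 h at 37 °C with 4 μCi/mL [3H]myo-inositol in inositol-free DMEM. Cells were washed in medium with 5 mM LiCl, then co-incubated 2 h at 37 °C with 10−8 M GnRH plus analogue at 10−8 to 10−5 M. IP was measured by Dowex anion-exchange and scintillation counting. Triplicate, repeated three or more times.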

solubility [2] | IC50 [3] | IC50 [4] | Activity [7] | SMILES | Activity (Rattus norvegicus [1]) | Plasma testosterone level (Rattus norvegicus [5]) | Ratio IC50 [6]
50 mg/mL | 1.36 nM (antagonist) | 1.4 nM (antagonist) | – | CC(=O)N[C@H](Cc1ccc2ccccc2c1)C(=O)N[C@H](Cc1ccc(Cl)cc1)C(=O)N[C@H](Cc1cccnc1)C(=O)N[C@@H](CO)C(=O)N[C@@H](Cc1ccc(Nc2n[nH]c(N)n2)cc1)C(=O)N[C@H](Cc1ccc(Nc2n[nH]c(N)n2)cc1)C(=O)N[C@@H](CC(C)C)C(=O)N[C@@H](CCCCNC(C)C)C(=O)N1CCC[C@H]1C(=O)N[C@H](C)C(N)=O.CC(=O)O [PRAZARELIX ACETATE] (Ac-[d2Nal][dPhe(4-Cl)][d3Pal]S[Phe(4-NH(5-NH2triazol-3-yl))][X1]L[Lys(iPr)]P[dA]-NH2) | 1.39 ng/mL | 0.32 ng/mL | 1.03
50 mg/mL (≈ 32.2 mM) | 0.31 nM (antagonist) | 2.5 nM (antagonist) | Antagonist | CC(=O)Nc1ccc(C[C@H](NC(=O)[C@H](CO)NC(=O)[C@@H](Cc2cccnc2)NC(=O)[C@@H](Cc2ccc(Cl)cc2)NC(=O)[C@@H](Cc2ccc3ccccc3c2)NC(C)=O)C(=O)N[C@H](Cc2ccc(NC(C)=O)cc2)C(=O)N[C@@H](SC(C)C)C(=O)N[C@@H](CCCCNC(C)C)C(=O)N2CCC[C@H]2C(=O)N[C@H](C)C(N)=O)cc1 | – | 1.59 ng/mL | 8.07
50 mg/mL (≈ 31.9 mM) | 0.8 nM (antagonist) | 1.7 nM (antagonist) | Antagonist | CS[C@H](NC(=O)[C@@H]1CCCN1C(=O)[C@H](CCCCNC(C)C)NC(=O)[C@H](CC(C)C)NC(=O)[C@@H](Cc1ccc(NC(C)=O)cc1)NC(=O)[C@H](Cc1ccc(NC(C)=O)cc1)NC(=O)[C@H](CO)NC(=O)[C@@H](Cc1cccnc1)NC(=O)[C@@H](Cc1ccc(Cl)cc1)NC(=O)[C@@H](Cc1ccc2ccccc2c1)NC(C)=O)C(N)=O | – | 2.21 ng/mL | 2.13
50 mg/mL (≈ 32.3 mM) | 1.2 nM (antagonist) | 2.4 nM (antagonist) | Antagonist | CS[C@H](NC(=O)[C@@H](Cc1cccnc1)NC(=O)[C@@H](Cc1ccc(Cl)cc1)NC(=O)[C@@H](Cc1ccc2ccccc2c1)NC(C)=O)C(=O)N[C@@H](Cc1ccc(NC(C)=O)cc1)C(=O)N[C@H](Cc1ccc(NC(C)=O)cc1)C(=O)N[C@@H](CC(C)C)C(=O)N[C@@H](CCCCNC(C)C)C(=O)N1CCC[C@H]1C(=O)N[C@H](C)C(N)=O | – | 1.99 ng/mL | 2
50 mg/mL (≈ 32.6 mM) | 0.52 nM (antagonist) | 1.5 nM (antagonist) | Antagonist | CC(=O)Nc1ccc(C[C@H](NC(=O)[C@H](CO)NC(=O)[C@@H](Cc2cccnc2)NC(=O)[C@@H](Cc2ccc(Cl)cc2)NC(=O)[C@@H](Cc2ccc3ccccc3c2)NC(C)=O)C(=O)N[C@H](Cc2ccc(NC(C)=O)cc2)C(=O)N[C@@H](CC(C)C)C(=O)N[C@@H](CCCCNC(C)C)C(=O)N2CCC[C@H]2C(=O)N[C@H](C)C(N)=O)cc1 [ACYLINE] | – | 0.69 ng/mL | 2.89
